What was measured:
[1] = Lethal dose in mice after perorla administration; format: toxicity, organism-based; conditions: mouse, in vivo, po
Rattus norvegicus [2] = experiment: Compound was assessed for its ability to produce catalepsy in rats; Dose administered perorally is 10 mg/kg; Group score is 4-7; format: functional; conditions: route oral
Summary of the method: (§1)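 Groups of eight Lilly Wistar rats (180–190 g) were dosed orally, then checked at 0.5, 1, 1.5, 2, 3, 4 and 5 h. Front paws were placed on a 1.5-cm rod 7 cm above the table, and hold time was recorded up to 20 min. Each rat was scored 0–5 and its maximum scores were summed per group (maximum 40), then graded 0–4.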

Mus musculus = experiment: Hypothermia in mice after peroral administration; format: functional
Rattus norvegicus [3] = experiment: Compound was assessed for its ability to block a conditioned avoidance response; Dose administered perorally is 10 mg/kg; 31-50%block; format: functional; conditions: route oral
Summary of the method: (§2)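 Lilly Wistar rats (120–130 g) trained in a shuttle box to cross on a 5-s buzzer, with mild shock if no response within 1 s of buzzer end. Only rats with a high conditioned response were used. Groups of five were dosed orally 1 h 50 min before the session, then habituated 10 min and tested 20 min. Shocks were scored as % of stimuli and graded 0–5.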

Rattus norvegicus [4] = experiment: Ability to block a conditioned avoidance response; Dose administered perorally is 50 mg/kg.; format: functional; conditions: route oral; summary of the method: as §2
Rattus norvegicus [5] = experiment: Compound was assessed for its ability to block a conditioned avoidance response; Dose administered perorally is 50 mg/kg; 26-30%block; format: functional; conditions: route oral; summary of the method: as §2
Rattus norvegicus [6] = experiment: Compound was assessed for its ability to produce catalepsy in rats; Dose administered perorally is 50 mg/kg; Group score is 0-3; format: functional; conditions: route oral; summary of the method: as §1
Rattus norvegicus [7] = experiment: Compound was assessed for its ability to produce catalepsy in rats; Dose administered perorally is 50 mg/kg; Group score is 8-15; format: functional; conditions: route oral; summary of the method: as §1
Rattus norvegicus [8] = experiment: Compound was assessed for its ability to block a conditioned avoidance response; Dose administered perorally is 50 mg/kg; 76-99%block; format: functional; conditions: route oral; summary of the method: as §2
Rattus norvegicus [9] = experiment: Compound was assessed for its ability to block a conditioned avoidance response; Dose administered perorally is 10 mg/kg; no significant effect (0-25%block); format: functional; conditions: route oral; summary of the method: as §2
Rattus norvegicus [10] = experiment: Compound was assessed for its ability to block a conditioned avoidance response; Dose administered perorally is 40 mg/kg; 26-30%block; format: functional; conditions: route oral; summary of the method: as §2
Rattus norvegicus [11] = experiment: Compound was assessed for its ability to produce catalepsy in rats; Dose administered perorally is 25 mg/kg; Group score is 8-15; format: functional; conditions: route oral; summary of the method: as §1
Rattus norvegicus [12] = experiment: Compound was assessed for its ability to block a conditioned avoidance response; Dose administered perorally is 20 mg/kg; no significant effect (0-25%block); format: functional; conditions: route oral; summary of the method: as §2
Rattus norvegicus [13] = experiment: Compound was assessed for its ability to block a conditioned avoidance response; Dose administered perorally is 10 mg/kg; 26-30%block; format: functional; conditions: route oral; summary of the method: as §2
Rattus norvegicus [14] = experiment: Compound was assessed for its ability to block a conditioned avoidance response; Dose administered perorally is 25 mg/kg; no significant effect (0-25%block); format: functional; conditions: route oral; summary of the method: as §2
Rattus norvegicus [15] = experiment: Compound was assessed for its ability to block a conditioned avoidance response; Dose administered perorally is 20 mg/kg; 76-99%block; format: functional; conditions: route oral; summary of the method: as §2
Rattus norvegicus [16] = experiment: Compound was assessed for its ability to block a conditioned avoidance response; Dose administered intraperitoneally is 50 mg/kg; no significant effect (0-25%block); format: functional; conditions: route intraperitoneal

Structure (SMILES) | LD50 [1] [mg/kg] | EDmin (Mus musculus) [mg/kg] | Activity (Rattus norvegicus [4]) | also measured
CCc1cc2c(s1)Nc1ccccc1N=C2N1CCN(CC)CC1 | 200 | 50 | – | Activity (Rattus norvegicus [2]): 1; Activity (Rattus norvegicus [3]): 2
CCc1cc2c(s1)Nc1ccc(Cl)cc1C(N1CCN(C)CC1)=N2 | > 100 | 50 | 0 | –
CCOC(=O)N1CCN(C2=Nc3cc(F)ccc3Nc3sc(C)cc32)CC1 | > 400 | >400 | 0 | –
OCCN1CCN(CC/C=C2\c3ccccc3Sc3ccc(C(F)(F)F)cc32)CC1 [E-FLUPENTIXOL] | > 400 | >400 | – | Activity (Rattus norvegicus [5]): 1; Activity (Rattus norvegicus [6]): 0
CCCCCCc1cc2c(s1)Nc1ccc(F)cc1N=C2N1CCN(C)CC1 | > 400 | 100 | 0 | –
CCc1cc2c(s1)Nc1ccccc1N=C2N1CCN(Cc2ccccc2)CC1 | > 400 | 200 | – | Activity (Rattus norvegicus [7]): 2; Activity (Rattus norvegicus [8]): 4
CCc1cc2c(s1)Nc1ccc(F)cc1N=C2N1CCCCC1 | > 200 | 12.5 | 0 | –
CN1CCN(C2=Nc3ccccc3Nc3sc(C(C)(C)C)cc32)CC1 | 400 | 12.5 | – | Activity (Rattus norvegicus [9]): 0
CCc1cc2c(s1)Nc1ccc(F)cc1N=C2N1CCN(Cc2ccccc2)CC1 | > 400 | 200 | – | Activity (Rattus norvegicus [10]): 1; Activity (Rattus norvegicus [11]): 2
CC(=O)c1cc2c(s1)Nc1ccc(F)cc1N=C2N1CCN(C)CC1 | 200 | 12.5 | – | Activity (Rattus norvegicus [7]): 2; Activity (Rattus norvegicus [12]): 0
CCc1cc2c(s1)Nc1ccc(SC)cc1N=C2N1CCN(C)CC1 | > 200 | 100 | 0 | –
CCc1cc2c(s1)Nc1ccc(F)cc1N=C2N1CCN(Cc2ccc(Cl)cc2)CC1 | > 400 | >400 | 0 | Activity (Rattus norvegicus [6]): 0
CCc1cc2c(s1)Nc1ccc(F)cc1N=C2NCCO | > 800 | 200 | 0 | Activity (Rattus norvegicus [6]): 0
CCCN1CCN(C2=Nc3cc(F)ccc3Nc3sc(CC)cc32)CC1 | > 100 | 6.25 | – | Activity (Rattus norvegicus [9]): 0
CN1CCN(C2=Nc3cc(F)ccc3Nc3sc(C(C)(C)C)cc32)CC1 | > 400 | 12.5 | – | Activity (Rattus norvegicus [2]): 1; Activity (Rattus norvegicus [13]): 1
CCc1cc2c(s1)Nc1ccc(F)cc1N=C2NCCN1CCN(c2ccccc2)CC1 | > 800 | >400 | 0 | Activity (Rattus norvegicus [6]): 0
Cc1csc2c1C(N1CCN(C)CC1)=Nc1cc(F)ccc1N2 | > 200 | 25 | – | Activity (Rattus norvegicus [14]): 0
CN1CCN(C2=Nc3cc(F)ccc3Nc3sc4c(c32)CCCC4)CC1 | > 400 | 100 | 0 | –
CCc1cc2c(s1)Nc1ccc(F)cc1N=C2N1CCN(CCO)CC1 | 400 | 50 | – | Activity (Rattus norvegicus [15]): 4; Activity (Rattus norvegicus [2]): 1
Cc1cc2c(s1)Nc1ccc(F)cc1N=C2N1CCNCC1 | 400 | 100 | – | Activity (Rattus norvegicus [5]): 1
CCOC(=O)N1CCN(C2=Nc3cc(F)ccc3Nc3sc(CC)cc32)CC1 | > 800 | 100 | 0 | Activity (Rattus norvegicus [6]): 0
CCc1cc2c(s1)Nc1ccc(F)cc1N=C2NCCCN1CCOCC1 | 800 | 400 | – | Activity (Rattus norvegicus [16]): 0
CCc1cc2c(s1)Nc1ccc([N+](=O)[O-])cc1N=C2N1CCN(C)CC1 | > 400 | 50 | – | Activity (Rattus norvegicus [14]): 0
